Assay [1] deals with T1, xanthine oxidase (Bos taurus, UniProt P80457). Nature of the assay: Uric acid formation catalyzed by XO. It counts as biochemical. The method in brief:
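Xanthine oxidase (Grade IV) was run in 40 mM sodium carbonate with 0.1 mM EDTA, pH 10.0, at 25 °C. Xanthine was 0–200 µM, and test compound came from a 10 mM DMSO stock. Start with 0.04 unit XO and record uric acid at 293 nm for 60 s. Rate came from the linear rise, against a DMSO control. IC50 was taken at 200 µM xanthine. Mode and kinetic parameters were fitted from ≥3 separate runs.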

In assay [2] the target is T1, xanthine oxidase. Nature of the assay: O2- generation catalyzed by XO. It counts as biochemical.
Assay [3] in a line: Scavenging of DPPH radicals and initial scavenging rate. Particulars: for DPPH activity: 20 min, 25 °C, pH 5.5. The method in brief:
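DPPH (3 mM ethanolic stock) was mixed with 100 mM acetate buffer (pH 5.5) and ethanol. Test compound (10 mM DMSO stock) was added, with DMSO as control, and kept at 25 °C for 20 min. Absorbance was read at 517 nm (ε = 8.32 X 103). The initial rate came from the absorbance drop just after compound addition. Runs were done ≥3 times.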
In general terms: Loss of DPPH colour is used to gauge radical scavenging.

Experimental findings from paper PMC8566757 (Food Chemistry: X, 2021) are described below.

T1 sequence (P80457 whole entry): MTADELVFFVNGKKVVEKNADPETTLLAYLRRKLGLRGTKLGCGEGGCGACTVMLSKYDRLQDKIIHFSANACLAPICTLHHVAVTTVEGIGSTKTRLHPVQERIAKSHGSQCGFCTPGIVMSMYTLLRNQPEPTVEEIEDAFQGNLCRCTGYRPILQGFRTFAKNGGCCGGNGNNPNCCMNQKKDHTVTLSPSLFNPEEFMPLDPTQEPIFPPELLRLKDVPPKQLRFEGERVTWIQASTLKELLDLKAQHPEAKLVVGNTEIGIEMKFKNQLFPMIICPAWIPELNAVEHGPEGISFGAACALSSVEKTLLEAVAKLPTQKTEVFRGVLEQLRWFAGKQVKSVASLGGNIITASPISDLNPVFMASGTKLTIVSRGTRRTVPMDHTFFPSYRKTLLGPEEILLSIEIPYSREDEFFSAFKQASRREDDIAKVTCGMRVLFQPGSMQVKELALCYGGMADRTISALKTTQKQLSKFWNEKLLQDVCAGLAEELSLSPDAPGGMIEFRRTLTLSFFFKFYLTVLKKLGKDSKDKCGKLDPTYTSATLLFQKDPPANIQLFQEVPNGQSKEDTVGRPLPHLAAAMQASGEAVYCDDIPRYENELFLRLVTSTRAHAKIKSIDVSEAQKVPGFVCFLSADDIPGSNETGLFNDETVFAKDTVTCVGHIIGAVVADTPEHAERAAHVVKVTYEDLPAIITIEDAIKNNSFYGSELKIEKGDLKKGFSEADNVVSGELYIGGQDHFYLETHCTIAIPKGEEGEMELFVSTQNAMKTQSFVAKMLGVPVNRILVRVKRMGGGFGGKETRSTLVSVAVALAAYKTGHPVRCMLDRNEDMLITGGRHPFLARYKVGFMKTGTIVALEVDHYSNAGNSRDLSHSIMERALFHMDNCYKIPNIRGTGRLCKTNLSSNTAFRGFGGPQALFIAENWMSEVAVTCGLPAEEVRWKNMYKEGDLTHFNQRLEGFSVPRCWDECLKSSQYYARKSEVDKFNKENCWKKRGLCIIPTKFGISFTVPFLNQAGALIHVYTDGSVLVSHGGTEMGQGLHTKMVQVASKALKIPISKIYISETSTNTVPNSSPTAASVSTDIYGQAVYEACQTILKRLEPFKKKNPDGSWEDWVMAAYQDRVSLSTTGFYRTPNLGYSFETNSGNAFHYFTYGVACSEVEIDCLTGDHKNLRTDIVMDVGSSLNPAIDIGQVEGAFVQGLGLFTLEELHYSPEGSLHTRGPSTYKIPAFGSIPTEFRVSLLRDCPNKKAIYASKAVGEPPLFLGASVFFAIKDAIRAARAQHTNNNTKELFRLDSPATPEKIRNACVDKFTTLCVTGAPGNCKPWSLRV

`Oc1ccc(/C=C/c2cc(O)cc(O)c2)cc1` [Resveratrol (1), Resveratrol]: in assay [1], inhibition was half-maximal at 34 ± 4 µM (IC50) and the Ki was found to be 7.7 ± 0.7 µM. Moreover, the “Inhibition kinetics (mode) of uric acid formation” value in assay [1] (versus xanthine) was “competitive inhibition”. In assay [2], this molecule had an IC50 of 21 ± 3 µM and a Ki of 7.1 ± 1 µM. The DPPH activity in assay [3] is listed as 0.72 ± 0.27 DPPH molecules / a molecule of stilbene compound.

`OC[C@H]1O[C@@H](Oc2cc(O)cc(/C=C/c3ccc(O)cc3)c2)[C@H](O)[C@@H](O)[C@@H]1O` [Resveratrol-3-glucoside (2), Resveratrol-3-glucoside] displayed an IC50 in assay [1] above 50 µM. Also, in assay [2], half-maximal inhibition (IC50) required 49 ± 1 µM and the affinity, expressed as Ki, was 19 ± 2 µM. Besides, the DPPH activity in assay [3] is 0.59 ± 0.15 DPPH molecules / a molecule of stilbene compound.

With `COc1cc(/C=C/c2ccc(O)cc2)cc(OC)c1` [Pterostilbene (5), Pterostilbene], the IC50 in assay [1] was above 50 µM; in assay [2], 124 ± 16 µM. The molecule further had a Ki in assay [2] of 43 ± 5 µM. Further, the DPPH activity in assay [3] is given as 0.74 ± 0.10 DPPH molecules / a molecule of stilbene compound.

In assay [1], `Oc1cc(O)cc(/C=C/c2ccc(O)c(O)c2)c1` [Piceatannol (6), Piceatannol] had an IC50 of 15 ± 5 µM and a Ki of 6.7 ± 1.6 µM. In assay [2], this molecule had an IC50 of 4.5 ± 0.4 µM and a Ki of 2.2 ± 0.1 µM. Moreover, the “K’i, inhibition of O2- generation using xanthine oxidase” value in assay [2] (mixed type kinetics, xanthine 0 – 200 µM, pH 10.0) is 21.1 ± 1.0 µM. The “Inhibition kinetics (mode) of O2- generation” value in assay [2] (xanthine 0 – 200 µM) is “mixed type”. For the same molecule, the DPPH activity in assay [3] is recorded as 2.45 ± 0.13 DPPH molecules / a molecule of stilbene compound. For the same molecule, in assay [3] (after the addition of sample solution), the “Initial rate of DPPH scavenging” value worked out at 3.75 µmol/L/s.

By IC50 is commonly meant the midpoint of a concentration-inhibition curve. By Ki is commonly meant the equilibrium dissociation constant of an inhibitor or competing ligand from its target.
